Laboratory results: PubChem BioAssay
Results filed as inconclusive are left out.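 How the source made its calls, unless noted: active means RAM network inhibition above 8.4% in each of two replicates, 3 SD over the compound average; inconclusive means above 8.4% inhibition in only one replicate; inactive means 8.4% inhibition or less in each replicate.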

Experiments:
[1] = OD615 S. cerevisiae growth inhibition, permissive medium, pilot counter-assay, permissive growth control for S. cerevisiae lifespan shortening project (AID 705;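 active means growth inhibition above 25% in both replicates, a cutoff set 3 SD above the mean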); settings: OD615, 24 h, at 10 µM, stronger effect = higher value
In short: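 Timing: 24 h exposure, 30 °C / Material: Saccharomyces cerevisiae strain carrying genetically modified DeaD replicative-lifespan system / Signal: OD at 615 nm / Compound: 10 µM single dose, 0.25% DMSO / Medium: SC raffinose/galactose permissive medium / Evaluation: reduction in yeast growth (OD615)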

[2] = Restrictive medium S. cerevisiae growth inhibition, OD615, pilot screen of yeast lifespan reduction project, restrictive growth control (AID 706;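 active means growth inhibition above a set limit, 3 SD over mean compound inhibition, in both replicates, cut at about 43% in these data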;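 further: modified DeaD lifespan yeast strain shifted to restrictive glucose medium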); settings: OD615, 48 h, at 10 µM, stronger effect = higher value
In short: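 System: Engineered S. cerevisiae DeaD strain | Detection: OD615 | Buffer or medium: CSMM-D glucose medium | Doses: 10 µM compound, 0.25% DMSO | Timing: 4 h pre-growth plus 48 h compound exposure, 30 °C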

[3] = viability gain of MRP-1-high H69AR cells under doxorubicin, pilot screen, MRP-1 activator project, CellTiter-Glo, duplicate (AID 807;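 active means viability increase at or above a cutoff of the median across tested compounds plus 3 SD, cut at about 8.5% in these data, passing the limit was not always enough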;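 further: compound pretreatment 18-22 h then 72 h combined with doxorubicin; 0% = doxorubicin alone and 100% = vehicle without doxorubicin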); settings: H69AR viability with doxorubicin, CellTiter-Glo luminescence; at 10 µM; stronger effect = higher value
[4] = growth suppression of beta-catenin knockout HCT116, pilot screen, human colon tumor cells (AID 823;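 active means cell viability at or below a set limit in both duplicate runs, the limit being the all-compound median minus 4 SD, cut at about 23% in these data, passing the limit was not always enough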;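 further: 0% = wells killed by 20 µM Hyamine and 100% = untreated DMSO cell wells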); settings: CellTiter-Glo, 60 h, at 10 µM, stronger effect = lower value
[5] = growth suppression of PTEN-deleted HCT116, pilot screen, cell-based, HCT116 clonal line, CellTiter-Glo (AID 824;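 active means viability at or below 27.92% in each of two runs, the all-compound median minus 4 SD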;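 further: 0% = 20 µM Hyamine control and 100% = vehicle cell control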); settings: 60 h, at 10 µM, stronger effect = lower value
[6] = inhibitors of the yeast RAM network, pilot screen, dse1pr::URA3 reporter, 5-FOA selection (AID 869;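 active means inhibition over a set limit, the all-compound mean plus 3 SD, in both replicate runs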;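 further: 0% = DMSO wells with no growth and 100% = 10 µM 1-NA-PP1 with full growth; RAM network block rescues cells from 5-FOA so hits raise OD615 growth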); settings: S. cerevisiae dse1pr::URA3 5-FOA growth, OD615, 2 d; at 10 µM; stronger effect = higher value; strain carries analog-sensitive mutant Cbk1 kinase
[7] = RAM signaling pathway blockade in yeast – S. cerevisiae, Pdr1DBD-CYC8 efflux-inhibited sensitized strain, primary screen (AID 1298);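 further: 0% = DMSO untreated cells without growth and 100% = 10 µM 1-NA-PP1 full growth; higher means more yeast growth rescued from 5-FOA killing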; settings: S. cerevisiae cbk1-as DSE1-URA3 strain, 5-FOA growth OD615, 2 d; at 50 µM; stronger effect = higher value

CN(C)S(=O)(=O)c1ccc(C(=O)OCCCN=C2NS(=O)(=O)c3ccccc32)cc1
inactive: growth inhibition [1] -13% | growth inhibition [2] -15.2% | viability increase [3] 0.05% | viability [4] 109% | viability [5] 102% | inhibition [6] 0.955% | RAM network inhibition [7] 2.94%

Cc1nc(Sc2nnnn2-c2ccccc2)c(C#N)c(C)c1C
inactive: growth inhibition [1] -13.8% | growth inhibition [2] -9.12% | viability increase [3] -2.52% | viability [4] 108% | viability [5] 97% | inhibition [6] 2.97% | RAM network inhibition [7] 9.98%

Cc1ccccc1-c1c(C)oc2cc(O)ccc2c1=O
inactive: growth inhibition [1] 1.68% | growth inhibition [2] -0.005% | viability increase [3] -4.28% | viability [4] 96.8% | viability [5] 92.2% | inhibition [6] 2.21% | RAM network inhibition [7] 2.67%

O=[n+]1c2c(n([O-])c3c1CCCC3)CCCCC2
inactive: growth inhibition [1] -3.03% | growth inhibition [2] -9.11% | viability increase [3] 0.93% | viability [4] 102% | viability [5] 99.5% | inhibition [6] 0.345% | RAM network inhibition [7] -0.51%

CC1Cc2ccccc2N1C(=O)c1cnc2n(c1=O)CCS2 (configuration not stated)
inactive: growth inhibition [1] -2.36% | growth inhibition [2] -4.37% | viability increase [3] -0.53% | viability [4] 94.4% | viability [5] 98.9% | inhibition [6] -0.135% | RAM network inhibition [7] 2.13%

O=C(CN1C(=O)CSc2ncccc21)NCCN1CCOCC1
inactive: growth inhibition [1] 0.545% | growth inhibition [2] -1.25% | viability increase [3] -0.4% | viability [4] 106% | viability [5] 99.7% | inhibition [6] 2.09% | RAM network inhibition [7] 3.41%

O=C(c1ccc(CS(=O)(=O)c2ccc(Br)cc2)o1)N1CCN(C2CCCCC2)CC1
inactive: growth inhibition [1] 0.435% | growth inhibition [2] 9.43% | viability increase [3] -3.78% | viability [4] 112% | viability [5] 95.8% | inhibition [6] 1.93% | RAM network inhibition [7] 0.46%

CC(=O)Nc1ccc(S(=O)(=O)NCc2ccc3c(c2)cc(C)n3C)cc1
inactive: growth inhibition [1] 8.2% | growth inhibition [2] 10.1% | viability increase [3] 0.21% | viability [4] 101% | viability [5] 99.2% | inhibition [6] 3.49% | RAM network inhibition [7] 2.12%

Cc1ccc(/C=N/n2c(C)nnc2C)cc1
inactive: growth inhibition [1] -5.29% | growth inhibition [2] -2.88% | viability increase [3] -1.74% | viability [4] 87.4% | viability [5] 99.1% | inhibition [6] 0.135% | RAM network inhibition [7] 0.41%

CCOc1ccc(Cc2nnc(SCC(=O)c3ccc(OC)cc3)o2)cc1
inactive: growth inhibition [1] 1.71% | growth inhibition [2] 25.5% | viability increase [3] 0.28% | viability [4] 54.3% | viability [5] 70.3% | inhibition [6] 1.66% | RAM network inhibition [7] 11.3%

COC(=O)CSc1nc(C)cc(Oc2ccccc2)n1
inactive: growth inhibition [1] -8.61% | growth inhibition [2] -5.81% | viability increase [3] -1.76% | viability [4] 104% | viability [5] 95.8% | inhibition [6] 1.48% | RAM network inhibition [7] 4.9%

O=C(Cn1cc2c(n1)CCCC2)NCCCN1CCN(C2CCCCC2)CC1
inactive: growth inhibition [1] -3.58% | growth inhibition [2] 9.3% | viability increase [3] -0.74% | viability [4] 101% | viability [5] 93.1% | inhibition [6] 1.92% | RAM network inhibition [7] 0.77%

COc1ccc(N2C(=O)CC(c3ccc(OC(C)C)cc3)C2=O)cc1 (configuration not stated)
inactive: growth inhibition [1] -5.08% | growth inhibition [2] -8.6% | viability increase [3] 1.46% | viability [4] 97.9% | viability [5] 104% | inhibition [6] 1.39% | RAM network inhibition [7] 3.45%

CCc1cccc(C)c1NC(=O)CN1C(=O)c2ccccc2S1(=O)=O
inactive: growth inhibition [1] -7.37% | growth inhibition [2] 1.46% | viability increase [3] -0.23% | viability [4] 98.3% | viability [5] 93.2% | inhibition [6] 0.955% | RAM network inhibition [7] 4.79%

COC(=O)c1ccc(-c2nc(-c3ccc(Br)o3)no2)cc1
inactive: growth inhibition [1] -14% | growth inhibition [2] -20.4% | viability increase [3] 3.93% | viability [4] 103% | viability [5] 87.4% | inhibition [6] 2.63% | RAM network inhibition [7] 1.84%

COc1ccc2oc(-c3ccccc3)c(C(N)=O)c2c1
inactive: growth inhibition [1] 2.25% | growth inhibition [2] 11.4% | viability increase [3] -2.49% | viability [4] 99.1% | viability [5] 97.5% | inhibition [6] 0.53% | RAM network inhibition [7] 1.82%

CCCCCOC(=O)NCC(O)c1ccccc1 (configuration not stated)
inactive: growth inhibition [1] -12.5% | growth inhibition [2] -8.97% | viability increase [3] -1.52% | viability [4] 101% | viability [5] 95.5% | inhibition [6] 2.22% | RAM network inhibition [7] 5.59%

Cc1ccc(C(C(=O)NC2CCCCC2)N2CCCC2)cc1 (configuration not stated)
inactive: growth inhibition [1] -4.08% | growth inhibition [2] -8.76% | viability increase [3] -3.02% | viability [4] 88.9% | viability [5] 93% | inhibition [6] 0.835% | RAM network inhibition [7] 8.97%

O=C(Oc1cccnc1)c1cccc(Cl)c1
inactive: growth inhibition [1] 6.51% | growth inhibition [2] 20.1% | viability increase [3] -0.55% | viability [4] 101% | viability [5] 97.5% | inhibition [6] 0.79% | RAM network inhibition [7] -2.15%

Cc1oc2c(O)c(O)ccc2c(=O)c1-c1ccccc1
inactive: growth inhibition [1] -4.7% | growth inhibition [2] 1.24% | viability increase [3] 3.12% | viability [4] 95.1% | viability [5] 90.3% | inhibition [6] -0.32% | RAM network inhibition [7] -0.2%

O=C(NCCCN1CCOCC1)c1ccco1
inactive: growth inhibition [1] -9.93% | growth inhibition [2] -3.09% | viability increase [3] -0.94% | viability [4] 98.8% | viability [5] 96.2% | inhibition [6] 0.23% | RAM network inhibition [7] 2.27%

Cc1nc2ccccc2c2oc(C(=O)N3CCc4ccccc4C3)cc12
inactive: growth inhibition [1] -17.8% | growth inhibition [2] -23.5% | viability increase [3] -3.07% | viability [4] 73.1% | viability [5] 72.5% | inhibition [6] 1.98% | RAM network inhibition [7] 3.91%

O=C(Nc1ccccn1)c1cccc(S(=O)(=O)N2CCOCC2)c1
inactive: growth inhibition [1] 6.61% | growth inhibition [2] -0.23% | viability increase [3] -1.53% | viability [4] 102% | viability [5] 98.3% | inhibition [6] 1.09% | RAM network inhibition [7] 2.13%

COC(=O)C1=CNC=C(C(=O)OC)C1c1ccc(C(=O)OC)cc1
inactive: growth inhibition [1] 1.55% | growth inhibition [2] 6.7% | viability increase [3] -3.35% | viability [4] 93.5% | viability [5] 98.3% | inhibition [6] 0.165% | RAM network inhibition [7] 2.17%

O=C(NCC(c1ccc(F)cc1)N1CCOCC1)c1ccc(Br)o1 (configuration not stated)
inactive: growth inhibition [1] -9.34% | growth inhibition [2] -13.2% | viability increase [3] -1.97% | viability [4] 86.3% | viability [5] 81.8% | inhibition [6] 2.88% | RAM network inhibition [7] 1.24%

COc1ccc(Cc2nnc(SCC(=O)NC(C)c3ccccc3)o2)cc1 (configuration not stated)
inactive: growth inhibition [1] 2.93% | growth inhibition [2] -8.12% | viability increase [3] -1.25% | viability [4] 91.2% | viability [5] 86.8% | inhibition [6] 0.57% | RAM network inhibition [7] 4.19%

COC(=O)c1ccc(COc2ccc3c(C)c(C)c(=O)oc3c2)o1
inactive: growth inhibition [1] -4.33% | growth inhibition [2] -4.88% | viability increase [3] -0.68% | viability [4] 101% | viability [5] 105% | inhibition [6] 1.5% | RAM network inhibition [7] 5.89%

COc1cc2c(cc1OC)C(COc1ccc3c(C)cc(=O)oc3c1)N(C(=O)c1ccco1)CC2 (configuration not stated)
inactive: growth inhibition [1] -1.62% | growth inhibition [2] -3.73% | viability increase [3] -4.63% | viability [4] 91.8% | viability [5] 87.8% | inhibition [6] 1.6% | RAM network inhibition [7] 4.74%

CCOC(=O)c1cccc(NC(=O)CNC(=O)C2CCCCC2)c1
inactive: growth inhibition [1] 3.97% | growth inhibition [2] 2.92% | viability increase [3] -0.32% | viability [4] 96.1% | viability [5] 99.2% | inhibition [6] 0.655% | RAM network inhibition [7] -0.72%

Nc1cc(N)nc(SCCOc2ccccc2)n1
inactive: growth inhibition [1] -4.79% | growth inhibition [2] -0.825% | viability increase [3] 0.93% | viability [4] 106% | viability [5] 106% | inhibition [6] 2.26% | RAM network inhibition [7] 2.17%

CC1(C(=O)NCc2cccnc2)CCC(=O)N1CCc1ccccc1 (configuration not stated)
inactive: growth inhibition [1] 4.98% | growth inhibition [2] 3.93% | viability increase [3] -0.87% | viability [4] 97% | viability [5] 102% | inhibition [6] 2.94% | RAM network inhibition [7] 2.65%

CCSC(C)CC1CC(=O)CC(=O)C1 (configuration not stated)
inactive: growth inhibition [1] -11.7% | growth inhibition [2] 6.03% | viability increase [3] 0.29% | viability [4] 94% | viability [5] 89.9% | inhibition [6] 1.39% | RAM network inhibition [7] 2.13%

O=C(NCCc1csc(-c2ccccc2)n1)c1cccs1
inactive: growth inhibition [1] -8.41% | growth inhibition [2] 2.89% | viability increase [3] 2.21% | viability [4] 93.7% | viability [5] 94.5% | inhibition [6] 0.41% | RAM network inhibition [7] 3.89%

O=C(CN1C(=O)CCC1=O)Nc1nc2c(F)cc(F)cc2s1
inactive: growth inhibition [1] -23% | growth inhibition [2] -18.8% | viability increase [3] -0.91% | viability [4] 99.4% | viability [5] 92.5% | inhibition [6] 1.6% | RAM network inhibition [7] 1.49%

COc1ccc(NC(=O)C2CCCN(S(=O)(=O)c3cccc4cccnc34)C2)cc1 (configuration not stated)
inactive: growth inhibition [1] -12.6% | growth inhibition [2] 4.72% | viability increase [3] -0.46% | viability [4] 88.2% | viability [5] 85.5% | inhibition [6] 2.36% | RAM network inhibition [7] 6.27%

CCn1cc(C(=O)N2CCn3c(nc4ccccc43)C2)c(=O)c2ccc(C)nc21
inactive: growth inhibition [1] -10.2% | growth inhibition [2] -4.84% | viability increase [3] -2.81% | viability [4] 104% | viability [5] 94.3% | inhibition [6] 2.08% | RAM network inhibition [7] 0.07%
